Test results as given in ChEMBL document CHEMBL4414556, “Antiproliferative Acylated Glycerols from New Zealand Propolis” (2019).

Legend:
Assay type in all cases: functional
KYSE-30 [1] = experiment: Antiproliferative activity against human KYSE-30 cells assessed as cell growth inhibition at 55 uM by MTT assay relative to control
Procedure, shortened: (§1)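 Cells revived from cryostorage and grown under supplier-recommended conditions with test samples. Working solutions were made in 15% EtOH/Hank's balanced saline at 2 mg/mL solids. Final well concentrations were 110, 55 or 22 μM, and the 5-fluorouracil reference was run at 450, 150 and 50 nM. MTT viability read after incubation, expressed as % proliferation versus a cells-only control, with six replicates.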

NCI-N87 [2] = experiment: Antiproliferative activity against human NCI-N87 cells assessed as cell growth inhibition at 110 uM by MTT assay relative to control; procedure, shortened: as §1
NCI-N87 [3] = experiment: Antiproliferative activity against human NCI-N87 cells assessed as cell growth inhibition at 22 uM by MTT assay relative to control; procedure, shortened: as §1
DLD-1 [4] = experiment: Antiproliferative activity against human DLD1 cells assessed as cell growth inhibition at 55 uM by MTT assay relative to control; procedure, shortened: as §1
KYSE-30 [5] = experiment: Antiproliferative activity against human KYSE-30 cells assessed as cell growth inhibition at 110 uM by MTT assay relative to control; procedure, shortened: as §1
DLD-1 [6] = experiment: Antiproliferative activity against human DLD1 cells assessed as cell growth inhibition at 110 uM by MTT assay relative to control; procedure, shortened: as §1
KYSE-30 [7] = experiment: Antiproliferative activity against human KYSE-30 cells assessed as cell growth inhibition at 22 uM by MTT assay relative to control; procedure, shortened: as §1
NCI-N87 [8] = experiment: Antiproliferative activity against human NCI-N87 cells assessed as cell growth inhibition at 55 uM by MTT assay relative to control; procedure, shortened: as §1
KYSE-30 [9] = experiment: Antiproliferative activity against human KYSE-30 cells assessed as cell growth inhibition at 450 nM by MTT assay relative to control
Procedure, shortened: (§2)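 Cells revived from cryostorage and cultured under supplier-recommended conditions with test or reference samples. Working solutions at 2 mg/mL solids in 15% EtOH/Hank's balanced saline. 5-Fluorouracil positive control at final well concentrations of 450, 150 and 50 nM. MTT viability read-out after incubation, expressed as percentage proliferation versus cells-only control; six replicates for test and control.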

NCI-N87 [10] = experiment: Antiproliferative activity against human NCI-N87 cells assessed as cell growth inhibition at 450 nM by MTT assay relative to control; procedure, shortened: as §2
DLD-1 [11] = experiment: Antiproliferative activity against human DLD1 cells assessed as cell growth inhibition at 450 nM by MTT assay relative to control; procedure, shortened: as §2

Row | Structure (SMILES) | inhibition at 55 µM (KYSE-30 [1]) [%] | inhibition at 110 µM (NCI-N87 [2]) [%] | inhibition at 22 µM (NCI-N87 [3]) [%] | inhibition at 55 µM (DLD-1 [4]) [%] | inhibition at 110 µM (KYSE-30 [5]) [%] | inhibition at 110 µM (DLD-1 [6]) [%] | inhibition at 22 µM (KYSE-30 [7]) [%] | inhibition at 55 µM (NCI-N87 [8]) [%] | inhibition at 0.45 µM (KYSE-30 [9]) [%] | inhibition at 0.45 µM (NCI-N87 [10]) [%] | inhibition at 0.45 µM (DLD-1 [11]) [%]
1 | CCCCCCCCCCCC[C@@H](O)CCCC[C@@H](O)CC(=O)OCC(O)COC(C)=O (stereo not given in full) | 50 | 100 | 39 | 13 | 52 | 94 | 9 | 86 | – | – | –
2 | CCCCCCCCCCCC[C@@H](O)CCCC[C@@H](O)CC(=O)OCC(O)CO (stereo not given in full) | – | 100 | – | – | 52 | 80 | – | – | – | – | –
3 | CCCCCCCCCCCCC[C@@H](O)CCCC[C@@H](O)CC(=O)OCC(O)COC(C)=O (stereo not given in full) | – | 100 | – | – | 29 | 91 | – | – | – | – | –
4 | O=c1[nH]cc(F)c(=O)[nH]1 [FLUOROURACIL] | – | – | – | – | – | – | – | – | 17 | 8 | 21
5 | CCCCCCCCCCCCCCCC(=O)OCC(O)CO (stereo not given) [GLYCEROL MONOPALMITATE] | – | 100 | – | – | 75 | 72 | – | – | – | – | –
